This is an account of results in article PMC4793151 (Cell host & microbe, 2016).

Data set [1] deals with H. pylori clinical isolates. The data set is described as follows: RIA of Le^b binding of clinical isolates preincubated with DTT. Conditions: Helicobacter pylori, read-out: EC50, DTT-susceptibility of Le^b-binding. The class given is cell-based.
Data set [2] has as its system H. pylori strain 17875/Leb. The experiment in a line: RIA of 125I-labeled Le^b binding to bacterial cells exposed to reducing agent. Format: cell-based, Helicobacter pylori. As to conditions: 20 mg/mL NAC.
The test system of data set [3] is FITC labeled H. pylori strain 17875/Leb. The experiment in a line: In vitro inhibition of H. pylori adherence to human gastric mucosa sections. Format: cell-based, Helicobacter pylori. The essentials: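 FITC-labeled bacterial suspensions were mixed with N-acetylcysteine dilutions in SIA blocking buffer (0, 10, 20, 100 mg/mL) and incubated 1 hr at 37°C. They were then applied to human gastric mucosa tissue sections for 2 hr. Unbound cells were removed with PBS-Tween, and adherent bacteria were quantified digitally by microscopy relative to bacteria without NAC.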

For data set [4] the test system is unchanged. The experiment in a line: In vitro detachment of adherent H. pylori from human gastric mucosa sections. The class given is cell-based, Helicobacter pylori. A digest of the protocol:
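Human gastric mucosa tissue sections were first given FITC-labeled bacteria with no NAC for 2 hr, then washed in PBS-Tween. Bound bacteria were then exposed to N-acetylcysteine dilutions in SIA blocking buffer (10, 20, 100, 200 mg/mL) for 1 hr at 37°C. Slides were washed again in PBS-Tween and remaining adherent bacteria were quantified digitally by microscopy.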

Data set [5] concerns human gastric mucosa sections. The data set is described as follows: Pretreatment of gastric sections. The class given is cell-based. Conditions: up to 200 mg/mL NAC. The essentials: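 Human gastric mucosa sections were preincubated with N-acetylcysteine in SIA blocking buffer (0, 10, 20, 100, 200 mg/mL) for 2 hr at room temperature, then washed three times in PBS-Tween. FITC-labeled H. pylori 17875/Leb was applied for 2 hr and unbound cells were washed off with PBS-Tween. Bacterial binding was quantified digitally by microscopy.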

For data set [6], the target named is T1, BabA^AD CL2 disulfide bond (Helicobacter pylori, UniProt O52269).
T1 sequence (O52269 45-480): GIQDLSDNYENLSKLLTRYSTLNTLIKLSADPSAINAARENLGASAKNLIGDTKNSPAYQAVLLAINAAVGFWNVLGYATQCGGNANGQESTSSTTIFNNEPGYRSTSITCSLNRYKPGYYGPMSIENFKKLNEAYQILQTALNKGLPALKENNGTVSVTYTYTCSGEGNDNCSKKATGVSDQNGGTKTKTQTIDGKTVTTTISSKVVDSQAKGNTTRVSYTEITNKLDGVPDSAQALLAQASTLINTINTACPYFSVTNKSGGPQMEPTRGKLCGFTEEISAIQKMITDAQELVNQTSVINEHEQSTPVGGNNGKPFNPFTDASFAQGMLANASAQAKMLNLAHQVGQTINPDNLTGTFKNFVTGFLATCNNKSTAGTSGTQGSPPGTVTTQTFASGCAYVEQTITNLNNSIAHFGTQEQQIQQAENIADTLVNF
The experiment in a line: Quantitative MS of tryptic digests: CL2 disulfide reduction. The class given is biochemical.

In a further data set the test system is H. pylori. The experiment in a line: H. pylori infection of Le^b-expressing transgenic mice. Format: in vivo. As to conditions: 2 week, 40 mg/day/animal in drinking water.
The target of data set [7] is T2, BabA CBD of Alaskan strain A730 (Helicobacter pylori, UniProt O52269).
T2 sequence (O52269 45-480): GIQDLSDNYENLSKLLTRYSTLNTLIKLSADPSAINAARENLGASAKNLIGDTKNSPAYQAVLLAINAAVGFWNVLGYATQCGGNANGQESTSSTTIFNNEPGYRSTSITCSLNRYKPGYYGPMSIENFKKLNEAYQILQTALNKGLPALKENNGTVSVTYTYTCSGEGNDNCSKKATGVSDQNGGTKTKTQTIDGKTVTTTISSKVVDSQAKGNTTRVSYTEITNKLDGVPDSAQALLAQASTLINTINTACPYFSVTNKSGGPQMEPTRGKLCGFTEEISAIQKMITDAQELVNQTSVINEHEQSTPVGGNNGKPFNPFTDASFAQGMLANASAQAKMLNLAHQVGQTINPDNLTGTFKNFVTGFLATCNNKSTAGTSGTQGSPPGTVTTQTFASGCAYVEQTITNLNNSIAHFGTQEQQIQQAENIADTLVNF
The data set is described as follows: Monovalent binding affinity. As to conditions: for Kd: A730. The essentials:
(§1)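 BabA adhesin domain isoforms from strains A730 and P436, plus the strain 17875 reference domain, were expressed recombinantly in E. coli as outer-membrane- or periplasm-targeted proteins and purified by His-tag affinity. In vitro binding was measured by isothermal titration calorimetry: injection heats were integrated into a normalized binding isotherm.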

The subject of data set [8] is BabA^AD;DL1-S831. The experiment in a line: ITC of BabA^AD. Format: binding, Helicobacter pylori.
The target of a further data set is T3, full-length BabA (Helicobacter pylori, UniProt O52269).
T3 sequence (O52269 21-741): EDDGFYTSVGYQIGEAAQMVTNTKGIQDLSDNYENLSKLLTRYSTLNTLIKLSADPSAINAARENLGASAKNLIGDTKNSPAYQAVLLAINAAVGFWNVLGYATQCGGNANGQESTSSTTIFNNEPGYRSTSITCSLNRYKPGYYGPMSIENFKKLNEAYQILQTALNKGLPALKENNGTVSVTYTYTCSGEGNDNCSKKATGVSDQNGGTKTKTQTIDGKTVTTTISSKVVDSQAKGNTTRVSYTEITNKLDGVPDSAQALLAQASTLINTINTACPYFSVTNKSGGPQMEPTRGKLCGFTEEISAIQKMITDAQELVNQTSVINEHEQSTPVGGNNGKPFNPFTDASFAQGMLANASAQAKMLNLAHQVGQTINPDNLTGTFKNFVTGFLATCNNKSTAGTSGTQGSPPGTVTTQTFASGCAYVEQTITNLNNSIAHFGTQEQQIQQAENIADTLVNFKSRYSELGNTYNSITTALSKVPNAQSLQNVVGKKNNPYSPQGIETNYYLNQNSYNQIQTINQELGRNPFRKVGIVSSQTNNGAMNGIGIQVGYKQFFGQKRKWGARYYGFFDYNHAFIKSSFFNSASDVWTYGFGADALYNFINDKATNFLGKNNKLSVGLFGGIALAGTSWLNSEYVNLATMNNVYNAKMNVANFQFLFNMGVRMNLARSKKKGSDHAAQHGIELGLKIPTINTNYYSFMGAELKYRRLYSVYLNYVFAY
The experiment in a line: SPR of full-length BabA on Le^b-coated chip. Format: binding. The essentials: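 Surface plasmon resonance on a chip carrying immobilized Leb. Full-length BabA was flowed over it at 500, 250, 125, 62.5, 31.3 and 15.7 nM. Raw sensorgrams were fitted to binding curves to derive Kd, the association rate constant ka and the dissociation rate constant kd, each reported with a ± spread.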

Data set [9] concerns BabA CBD of Peruvian strain P436. The experiment in a line: Monovalent binding affinity. Also noted: species or system Helicobacter pylori. Conditions: P436 versus 17875 BabA. The essentials:
as §1

The subject of data set [10] is BabA^AD;DL1-S831. The data set is described as follows: SPR competition of BabA^AD. Conditions: 2-fold dilution series from 5 mM to 1 μM. Format: binding, Helicobacter pylori.
In the next data set the test system is BabA. As to conditions: ref Borén et al., 1993; cited from earlier work.
The target in data set [11] is T4, strain 17875 BabA adhesin domain (BabA^AD), residues 25-460 (Helicobacter pylori strain 17875, strain).
T4 chain: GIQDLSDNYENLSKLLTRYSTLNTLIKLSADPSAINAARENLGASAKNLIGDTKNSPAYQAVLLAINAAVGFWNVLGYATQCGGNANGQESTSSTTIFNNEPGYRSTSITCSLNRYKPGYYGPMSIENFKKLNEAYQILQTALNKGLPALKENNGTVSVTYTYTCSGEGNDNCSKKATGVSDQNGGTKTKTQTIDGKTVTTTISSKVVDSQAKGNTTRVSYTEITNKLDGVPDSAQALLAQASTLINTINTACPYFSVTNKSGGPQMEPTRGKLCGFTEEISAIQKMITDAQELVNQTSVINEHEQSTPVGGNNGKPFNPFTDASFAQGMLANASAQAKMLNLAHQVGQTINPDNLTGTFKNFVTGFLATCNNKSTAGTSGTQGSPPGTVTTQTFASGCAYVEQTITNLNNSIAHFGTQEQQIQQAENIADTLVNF
The experiment in a line: crystal structure.

In the case of `O[C@@H](CS)[C@@H](O)CS` (racemic) [DTT, dithiothreitol], the EC50 in data set [1] is 2000 to 10000 µM.
As for `CC(=O)N[C@@H](CS)C(=O)O` [NAC, N-acetyl-L-cysteine], the “BabA-Le^b binding after incubation of bacteria” value in [2] is recorded as “inactivated”. In addition, the adherent bacteria in data set [3] (10 mg/mL NAC preincubation) is 14%; in data set [3] (20 mg/mL NAC preincubation) it was “less than 5%”. Also, in data set [3] (20 mg/mL NAC, bacteria preincubated), the “inhibition of bacterial adherence” value is on record as “almost eliminated”. In [3] (Helicobacter pylori, read-out: inhibition of bacterial adherence), the inhibition at 10000 µg/mL turned out to be 86%. Moreover, the bacterial detachment entry is “undetectable” in [4] (10 mg/mL NAC on sections with bound bacteria), 50% in data set [4] (20 mg/mL NAC on sections with bound bacteria) and “over 90%” in data set [4] (200 mg/mL NAC on sections with bound bacteria). Also, the “effect of section pretreatment on bacterial binding” value in data set [5] is “did not affect bacterial binding”. Besides, the EC50 in data set [6] is 55100 µM. Besides, in the data set with H. pylori, the “fold lower neutrophil recruitment to the gastric mucosa” value is reported as 13 fold. Besides, the “fold reduction in H. pylori epithelial adherence” value with H. pylori amounted to 2 fold.
In turn, `CC(=O)N[C@H]1[C@H](O[C@H]2[C@@H](O)[C@@H](CO)O[C@@H](O[C@H]3[C@H](O)[C@@H](O)C(O)O[C@@H]3CO)[C@@H]2O)O[C@H](CO)[C@@H](O[C@@H]2O[C@@H](C)[C@@H](O)[C@@H](O)[C@@H]2O)[C@@H]1O[C@@H]1O[C@H](CO)[C@H](O)[C@H](O[C@H]2O[C@H](CO)[C@H](O)[C@H](O)[C@H]2O)[C@H]1O[C@@H]1O[C@@H](C)[C@@H](O)[C@@H](O)[C@@H]1O` (stereo partly shown) [BLe^b7] registered a Kd in [7] of 93 µM. Moreover, the ITC binding entry with BabA^AD;DL1-S831 [8] (titration) is listed as “no binding heat signal”.
With `CC(=O)N[C@H]1[C@@H](O[C@H]2[C@@H](O)[C@@H](CO)O[C@@H](O[C@H]3[C@H](O)[C@@H](CO)O[C@@H](O[C@H]4[C@@H](O)[C@@H](CO)O[C@@H](O[C@H]5[C@H](O)[C@@H](O)C(O)O[C@@H]5CO)[C@@H]4O)[C@@H]3NC(C)=O)[C@@H]2O[C@@H]2O[C@@H](C)[C@@H](O)[C@@H](O)[C@@H]2O)O[C@H](CO)[C@H](O)[C@@H]1O` (stereo partly shown) [A6-1, A type 1 hexasaccharide], in data set [7], binding was put at a Kd of 305 µM.
Regarding Le^b hexasaccharide, at full-length BabA, the “association rate constant ka” value was found to be 610000 ± 140000 M⁻¹ s⁻¹. In addition, binding on full-length BabA (full-length protein) was characterised by a dissociation constant (Kd) of 0.00039 µM. For the same molecule, the “fold loss in monovalent binding affinity” value in data set [9] is roughly 15 fold; in [7] (A730 versus 17875 BabA), roughly 20 fold. Moreover, in the data set with BabA^AD;DL1-S831 [8] (Figures 7B and S7A), the “Le^b binding of S831 DL1 graft” value was “active”. Besides, the “suppression of binding to Le^b-coated SPR chip by soluble glycan” value with BabA^AD;DL1-S831 [10] is “suppressed”. Also, the “fold stronger binding to Le^b versus type 1 H neoglycoconjugates” value in the data set on BabA is reported as “about 2 fold”.

B1: Nb-ER14 (VHH)
VHH: QVQLQESGGGLVQPGGSLRLSCAASGSIYSLIAMGWYRQAPGKEHELVATISSGSTTYYADSVKGRFTISRDNAKNTLYLQMNSLKPEDTAMYYCAAYSDRLTDCSNCEADYWGQGTQVTVS
As for B1, in data set [11], the binding result is “binds”.

B2: Nb-ER19 (VHH)
VHH: QVQLQESGGGLVQPGGSLRLSCAASGSIFSGNVMGWYRQAPGKLREWVAAITPQGVPNYADSVKGRFTISRDNAKNMLYLQMSSLKPEDTALYYCNRLPNYRSWGQGTQVTVSS
For the molecule B2, the binding result in data set [11] was “binds”.
